Experiment [1] is described as follows: SK-BR-3 cell growth inhibitors, pilot screen, 24 h, human (AID 572;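 active = viability at or below 10% of carrier control in both of two separate runs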;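 note: compound exposure lasted between 18 and 24 h rather than exactly 24 h; 100% = carrier-treated control wells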). The conditions noted are these: SK-BR-3 viability, CellTiter-Glo luminescence, at 10 µM, stronger effect = lower value. (Cellular ATP, detected with luciferase, serves as a proxy for viable cell number.)
A short description of experiment [2]: HUVEC growth inhibition – cell-based, human, primary screen (AID 575;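 active = viability at or below 30% in both replicate assays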;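 note: 100% = median of untreated cell wells with 0.1% DMSO on each plate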). The conditions noted are these: HUVEC proliferation, CellTiter-Glo luminescence, 72 h; at 10 µM; stronger effect = lower value. The method, boiled down: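 Test system: primary human umbilical vein endothelial cells; medium: endothelial basal medium with 2% FBS plus growth supplements; dosing: 10 µM compound only; times: 72 h treatment at 37 °C; signal: CTG luminescence; read-out: % viability relative to median vehicle-well signal on each plate; control set: vehicle and MePR control wells; plate: 384-well, collagen-coated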

The nature of experiment [3]: growth inhibitors of H69AR lung tumor, primary screen, human, duplicate replicates (AID 580).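 Note: 100% = mean luminescence of untreated wells and 0% = no signal.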 The following applies: H69AR lung tumor cells viability, ATP luminescence, 72 h; at 10 µM; stronger effect = lower value.
A short description of experiment [4]: reversal of MRP1-mediated doxorubicin resistance, pilot screen, H69AR cells, doxorubicin co-treatment (AID 601;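 active = viability loss from added drug above about 55%, and viability with drug at most 40%, in both replicates, limit read from the data, passing the limit was not always enough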). The following applies: CellTiter-Glo, 72 h, at 10 µM; for differential viability (reversal): stronger effect = higher value.
A short description of experiment [5]: 384-well plate pilot, post-Golgi transport modulator project, inhibition of yeast transport mutant growth (AID 636; in the data active = inhibition above about 31%). The following applies: absorbance 615 nm, about 18 h, stronger effect = higher value.
The nature of experiment [6]: growth suppression of yeast trafficking mutant, preliminary HTS, modulators of trafficking downstream of Golgi apparatus project, 1536-format plate, OD 615 nm (AID 637; in the data active = inhibition above about 30%). The conditions noted are these: yeast transport mutant growth, absorbance 615 nm, 18 h; stronger effect = higher value.
Where [7] appears, read: H69AR cells + 2 uM doxorubicin, measured here: viability with 2 uM doxorubicin, stronger effect = lower value.
The mark [8] stands for this setting: H69AR cells, compound alone cytotoxicity.

The source made the active and inactive calls.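 Rule for the calls, unless noted: active = viability at or under a set limit in both replicates, limit being median viability minus 3 SD (cut at about 48% in these data, passing the limit was not always enough); inconclusive = at or under the limit in just one replicate; inactive = at or above the limit in both replicates.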

As for `CCCc1c(OCCCCc2nn[nH]n2)ccc(C(C)=O)c1O`, the viability (in general, a read-out of living cells in per cent, often relative to untreated cells) in experiment [1] was 77% (inactive); in experiment [2], 67% (inactive); in experiment [3] it was 84.4% (inactive); in experiment [4] (setting [7]) it was 105%; in experiment [4] (setting [8]) it was 84.4%. In experiment [4] (H69AR cells + 2 uM doxorubicin), the differential viability (reversal) is -20.6% (inactive). Also, the figures for the inhibition in experiment [5] and in experiment [6] were -1.56% (inactive) and 3% (inactive), respectively.
With `CCC(C(=O)N1CCc2cc(OC)c(OC)cc2C1)c1ccccc1` (centres undefined), the viability in experiment [1] is 99% (inactive); in experiment [2], 109% (inactive); in experiment [3] it was 94.5% (inactive); in experiment [4] (setting [7]), 92%; in experiment [4] (setting [8]), 94.5%. In addition, in experiment [4] (H69AR cells + 2 uM doxorubicin), the differential viability (reversal) is 2.46% (inactive). Further, the inhibition (in general, the relative decrease from the control value, in per cent) was -4.52% (inactive) in experiment [5] and -11.9% (inactive) in experiment [6].
Turning to `Cn1nc(-c2ccc(N3CCCCC3)c(NC(=O)c3ccco3)c2)c2ccccc2c1=O`, the viability is 107% (inactive) in experiment [1]; 56.2% (inactive) in experiment [2]; 32.3% (active) in experiment [3]; 20.8% in experiment [4] (setting [7]); 32.3% in experiment [4] (setting [8]). The differential viability (reversal) in experiment [4] (H69AR cells + 2 uM doxorubicin) was 11.6% (inactive). Also, the inhibition in experiment [5] is 1.6% (inactive); in experiment [6] it was 4.35% (inactive).
Consider `Cn1cnnc1Sc1nc2c(c(=O)n(C)c(=O)n2C)n1Cc1ccccc1Cl`, for which the viability is 72% (inactive) in experiment [1]; 98.5% (inactive) in experiment [2]; 90.3% (inactive) in experiment [3]; 92.4% in experiment [4] (setting [7]); 90.3% in experiment [4] (setting [8]). In addition, the differential viability (reversal) in experiment [4] (H69AR cells + 2 uM doxorubicin) is -2.15% (inactive). Also, the figures for the inhibition in experiment [5] and in experiment [6] were -3.7% (inactive) and 0.91% (inactive), respectively.
On to `CN(c1ccccc1C(=O)NCC1CCCO1)S(C)(=O)=O` (centres undefined), for which the viability in experiment [1] was 67% (inactive); in experiment [2], 103% (inactive); in experiment [3] it was 101% (inactive); in experiment [4] (setting [7]) it was 90%; in experiment [4] (setting [8]), 101%. The differential viability (reversal) in experiment [4] (H69AR cells + 2 uM doxorubicin) is 11.2% (inactive). In addition, the inhibition in experiment [5] is -4.11% (inactive); in experiment [6], 2.36% (inactive).
Consider `Cn1c(Cc2ccccc2)nnc1SCC(=O)N1CCOCC1`, for which the viability in experiment [1] was 91% (inactive); in experiment [2], 95.6% (inactive); in experiment [3] it was 101% (inactive); in experiment [4] (setting [7]), 94.8%; in experiment [4] (setting [8]), 101%. Moreover, the differential viability (reversal) in experiment [4] (H69AR cells + 2 uM doxorubicin) is 6.17% (inactive). For the same molecule, the inhibition was -1.08% (inactive) in experiment [5] and 28.7% (inactive) in experiment [6].
As for `CCN(CC(=O)NC1CCS(=O)(=O)C1)C(=O)C(c1ccccc1)c1ccccc1` (centres undefined), the viability was 119% (inactive) in experiment [1]; 102% (inactive) in experiment [2]; 102% (inactive) in experiment [3]; 88.2% in experiment [4] (setting [7]); 102% in experiment [4] (setting [8]). Besides, the differential viability (reversal) in experiment [4] (H69AR cells + 2 uM doxorubicin) is 14.2% (inactive). Besides, the values for the inhibition in experiment [5] and in experiment [6] were -5.14% (inactive) and -2.91% (inactive), respectively.
On to `COCCCNC(=O)CCn1c(=O)c2ccccc2n(CC(=O)Nc2ccc(C)cc2C)c1=O`, for which the viability in experiment [1] is 101% (inactive); in experiment [2] it was 106% (inactive); in experiment [3] it was 87.1% (inactive); in experiment [4] (setting [7]) it was 79.9%; in experiment [4] (setting [8]) it was 87.1%. The differential viability (reversal) in experiment [4] (H69AR cells + 2 uM doxorubicin) is 7.22% (inactive). In addition, the inhibition in experiment [5] was 1.3% (inactive); in experiment [6] it was -5.41% (inactive).
With `COC(=O)C1CCN(C(=O)CN2C(=O)NC(CCc3ccccc3)C2=O)CC1` (centres undefined), the viability in experiment [1] was 119% (inactive); in experiment [2] it was 94.2% (inactive); in experiment [3] it was 91.7% (inactive); in experiment [4] (setting [7]), 90.9%; in experiment [4] (setting [8]), 91.7%. In addition, in experiment [4] (H69AR cells + 2 uM doxorubicin), the differential viability (reversal) is 0.73% (inactive). For the same molecule, the inhibition in experiment [5] was -1.92% (inactive); in experiment [6], 3.87% (inactive).
Consider `O=C(Nc1ccc(F)cc1)NC1CCN(Cc2nnnn2Cc2ccco2)CC1`, for which the viability is 92% (inactive) in experiment [1]; 70.5% (inactive) in experiment [2]; 88.2% (inactive) in experiment [3]; 88.5% in experiment [4] (setting [7]); 88.2% in experiment [4] (setting [8]). The differential viability (reversal) in experiment [4] (H69AR cells + 2 uM doxorubicin) is -0.315% (inactive). The inhibition was -5.21% (inactive) in experiment [5] and -7.9% (inactive) in experiment [6].
Consider `C=CCn1c(SCC#N)nc2c(c1=O)C(C)(C)Cc1ccccc1-2`, for which the viability in experiment [1] is 104% (inactive); in experiment [2], 76.2% (inactive); in experiment [3], 78.8% (inactive); in experiment [4] (setting [7]), 85%; in experiment [4] (setting [8]), 78.8%. The differential viability (reversal) in experiment [4] (H69AR cells + 2 uM doxorubicin) is -6.17% (inactive). Also, the inhibition in experiment [5] was -5.62% (inactive); in experiment [6] it was 3.71% (inactive).
Regarding `Cc1ccccc1-n1c(SCc2c(C)noc2C)nnc1-c1ccncc1`, the viability in experiment [1] is 92% (inactive); in experiment [2], 87.5% (inactive); in experiment [3], 87.4% (inactive); in experiment [4] (setting [7]) it was 79.1%; in experiment [4] (setting [8]), 87.4%. Moreover, the differential viability (reversal) in experiment [4] (H69AR cells + 2 uM doxorubicin) is 8.34% (inactive). Further, the inhibition in experiment [5] is -3.78% (inactive); in experiment [6], -2% (inactive).
For `Cc1c(C(=O)N2CCN(c3ccccc3)CC2)sc2ncnc(N3CCN(c4ccccc4)CC3)c12`, the viability in experiment [1] was 88% (inactive); in experiment [2], 82.5% (inactive); in experiment [3], 93% (inactive); in experiment [4] (setting [7]) it was 97.2%; in experiment [4] (setting [8]), 93%. For the same molecule, the differential viability (reversal) in experiment [4] (H69AR cells + 2 uM doxorubicin) was -4.17% (inactive). Further, the figures for the inhibition in experiment [5] and in experiment [6] were 0.13% (inactive) and -4.59% (inactive), respectively.
Regarding `O=C(Nc1nnc(C2CCCC2)s1)C1CCN(S(=O)(=O)c2ccc(Cl)cc2)CC1`, the viability is 92% (inactive) in experiment [1]; 94.4% (inactive) in experiment [2]; 72.3% (inactive) in experiment [3]; 68.5% in experiment [4] (setting [7]); 72.3% in experiment [4] (setting [8]). Moreover, the differential viability (reversal) in experiment [4] (H69AR cells + 2 uM doxorubicin) was 3.83% (inactive). Also, the figures for the inhibition in experiment [5] and in experiment [6] were -5.87% (inactive) and -5.64% (inactive), respectively.
On to `COc1ccccc1-n1c(=O)c2c3c(sc2n2c(SC(C)C)nnc12)CCC3`, for which the viability in experiment [1] was 104% (inactive); in experiment [2], 113% (inactive); in experiment [3] it was 86.2% (inactive); in experiment [4] (setting [7]), 41.7%; in experiment [4] (setting [8]) it was 86.2%. Further, the differential viability (reversal) in experiment [4] (H69AR cells + 2 uM doxorubicin) was 44.6% (inactive). The inhibition was -0.14% (inactive) in experiment [5] and 1.77% (inactive) in experiment [6].
In the case of `CCN(CC)CCNC(=O)c1cc(Cl)c(N)cc1OC`, the viability in experiment [1] is 89% (inactive); in experiment [2], 85.9% (inactive); in experiment [3] it was 93.8% (inactive); in experiment [4] (setting [7]) it was 102%; in experiment [4] (setting [8]) it was 93.8%. The differential viability (reversal) in experiment [4] (H69AR cells + 2 uM doxorubicin) is -8.38% (inactive). Further, the inhibition in experiment [5] was -3.25% (inactive); in experiment [6] it was -2.5% (inactive).
In the case of `COC(=O)c1ccc(CSc2nnnn2Cc2ccccc2)cc1`, the viability was 111% (inactive) in experiment [1]; 98.6% (inactive) in experiment [2]; 86% (inactive) in experiment [3]; 85.2% in experiment [4] (setting [7]); 86% in experiment [4] (setting [8]). The differential viability (reversal) in experiment [4] (H69AR cells + 2 uM doxorubicin) is 0.715% (inactive). Further, the inhibition was -4.13% (inactive) in experiment [5] and -2.36% (inactive) in experiment [6].
In the case of `CN(C)C(=O)COc1ccc2cc(-c3ccccc3)c(=O)oc2c1`, the viability in experiment [1] is 93% (inactive); in experiment [2] it was 98.1% (inactive); in experiment [3] it was 90.7% (inactive); in experiment [4] (setting [7]), 92.9%; in experiment [4] (setting [8]) it was 90.7%. In experiment [4] (H69AR cells + 2 uM doxorubicin), the differential viability (reversal) was -2.2% (inactive). The inhibition is -7.12% (inactive) in experiment [5] and -4.18% (inactive) in experiment [6].
